Source: ChEMBL document CHEMBL3351351, “Synthesis and evaluation of sulfonylethyl-containing phosphotriesters of 3'-azido-3'-deoxythymidine as anticancer prodrugs” (Bioorg Med Chem, 2014)
Values belong to the compound of their own block, whether it stands above or below them.

Assays:
MCF7 = test: Cytotoxicity against human MCF7 cells after 72 hrs by MTT assay; type: functional, cell-based; conditions: MCF7, 72 h
[1] = Half life in 0.1 M phosphate buffer at pH 7.4 at 37 degC by TLC; type: physicochemical
How it was run: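 Compound incubated in 0.1 M phosphate buffer pH 7.4 at 37 °C with shaking for varying times. Stopped with 2.0 M acetate buffer (pH 5) and ethanol, then chilled on ice and analysed by TLC. Percent parent left relative to zero-time control plotted against time; t1/2 = ln2/k from decay rate constant; mean ± SD of three independent experiments.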

[2] = Cytotoxicity against human KB-3-1 cells after 72 hrs by MTT assay; type: functional, cell-based; conditions: KB 3-1, 72 h
143B [3] = test: Cytotoxicity against human 143B cells after 72 hrs by MTT assay; type: functional, cell-based
[4] = Cytotoxicity against human H460 cells after 72 hrs by MTT assay; type: functional, cell-based; conditions: NCI-H460, 72 h
[5] = Half life in human plasma by TLC; type: ADME, cell-free
How it was run: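 Freshly reconstituted lyophilized human plasma in 0.1 M phosphate buffer pH 7.4 (0.4 mL plasma solution plus 0.1 mL drug solution) incubated at 37 °C. Stopped as for the buffer test, proteins spun out at 3000 × g for 30 min, supernatant run on TLC. Half-life from first-order decay, three independent experiments; the ratio compares it with the buffer half-life.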

SW-620 = test: Cytotoxicity against human SW620 cells after 72 hrs by MTT assay; type: functional, cell-based; conditions: SW-620, 72 h
143B [6] = test: Cytotoxicity against human thymidine kinase-deficient 143B cells after 72 hrs by MTT assay; type: functional, cell-based
143B [7] = test: Ratio of IC50 for human thymidine kinase-deficient 143B cells to IC50 for human 143B cells; type: functional
How it was run: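 143B kept in EMEM with 10% FBS and 1% penicillin/streptomycin; the TK-deficient 143B/TK⁻ line kept in EMEM with 0.015 mg/mL 5-BrdU.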

SMILES: Cc1cn([C@H]2C[C@H](N=[N+]=[N-])[C@@H](COP(=O)(OCCS(=O)(=O)c3ccccc3)Oc3ccc(F)cc3)O2)c(=O)[nH]c1=O (some centres undefined)
- IC50 (MCF7): 26.2 µM
- half-life [1]: 1.08 h
- IC50 [2]: 23.3 µM
- IC50 (143B [3]): 26.6 µM
- IC50 [4]: 20.8 µM
- half-life [5]: 0.37 h
- IC50 (SW-620): 64.5 µM

- half-life [1]: 0.36 h
- half-life [5]: 0.13 h
SMILES: Cc1cn([C@H]2C[C@H](N=[N+]=[N-])[C@@H](COP(=O)(OCCS(=O)(=O)c3ccc(Cl)cc3)OCCS(=O)(=O)c3ccc(Cl)cc3)O2)c(=O)[nH]c1=O
- IC50 (MCF7): 9.46 µM
- IC50 (143B [6]): 8.8 µM
- IC50 [2]: 7.84 µM
- IC50 (143B [3]): 7.83 µM
- IC50 [4]: 4.47 µM
- Ratio IC50 (143B [7]): 1.1
- IC50 (SW-620): 11.6 µM

SMILES: Cc1cn([C@H]2C[C@H](N=[N+]=[N-])[C@@H](COP(=O)(OCCS(=O)(=O)c3ccccc3)Oc3ccc(Cl)cc3)O2)c(=O)[nH]c1=O (some centres undefined)
- IC50 (MCF7): 25 µM
- half-life [1]: 0.79 h
- IC50 [2]: 21.4 µM
- IC50 (143B [3]): 24.4 µM
- IC50 [4]: 17.9 µM
- half-life [5]: 0.35 h
- IC50 (SW-620): 61.3 µM

SMILES: Cc1ccc(OP(=O)(OCCS(=O)(=O)c2ccccc2)OC[C@H]2O[C@@H](n3cc(C)c(=O)[nH]c3=O)C[C@@H]2N=[N+]=[N-])cc1 (some centres undefined)
- IC50 (MCF7): 28.2 µM
- half-life [1]: 1.32 h
- IC50 [2]: 27.1 µM
- IC50 (143B [3]): 28.3 µM
- IC50 [4]: 24.7 µM
- half-life [5]: 0.6 h
- IC50 (SW-620): 71.7 µM

SMILES: COc1ccc(OP(=O)(OCCS(=O)(=O)c2ccccc2)OC[C@H]2O[C@@H](n3cc(C)c(=O)[nH]c3=O)C[C@@H]2N=[N+]=[N-])cc1 (some centres undefined)
- IC50 (MCF7): 20.4 µM
- half-life [1]: 1.53 h
- IC50 (143B [6]): 25.3 µM
- IC50 [2]: 15.2 µM
- IC50 (143B [3]): 20.2 µM
- IC50 [4]: 12.3 µM
- Ratio IC50 (143B [7]): 1.3
- half-life [5]: 0.6 h
- IC50 (SW-620): 47.3 µM

- half-life [1]: 3.56 h
- half-life [5]: 1.35 h
SMILES: Cc1cn([C@H]2C[C@H](N=[N+]=[N-])[C@@H](COP(=O)(OC(C)CS(=O)(=O)c3ccccc3)OC(C)CS(=O)(=O)c3ccccc3)O2)c(=O)[nH]c1=O (some centres undefined)
- IC50 (MCF7): 22.4 µM
- IC50 [2]: 18.4 µM
- IC50 (143B [3]): 22.5 µM
- IC50 [4]: 14.6 µM
- IC50 (SW-620): 54.8 µM

- half-life [1]: 2.16 h
- half-life [5]: 0.51 h
SMILES: Cc1cn([C@H]2C[C@H](N=[N+]=[N-])[C@@H](COP(=O)(OCC(c3ccccc3)S(=O)(=O)c3ccccc3)OCC(c3ccccc3)S(=O)(=O)c3ccccc3)O2)c(=O)[nH]c1=O (some centres undefined)
- IC50 (MCF7): 14.1 µM
- IC50 (143B [6]): 19.7 µM
- IC50 [2]: 9.82 µM
- IC50 (143B [3]): 14.2 µM
- IC50 [4]: 7.13 µM
- Ratio IC50 (143B [7]): 1.2
- IC50 (SW-620): 42.2 µM

- half-life [1]: 1.09 h
- half-life [5]: 0.4 h
SMILES: Cc1ccc(S(=O)(=O)CCOP(=O)(OCCS(=O)(=O)c2ccc(C)cc2)OC[C@H]2O[C@@H](n3cc(C)c(=O)[nH]c3=O)C[C@@H]2N=[N+]=[N-])cc1
- IC50 (MCF7): 19.6 µM
- IC50 [2]: 14.4 µM
- IC50 (143B [3]): 19.6 µM
- IC50 [4]: 11.3 µM
- IC50 (SW-620): 46.6 µM

SMILES: Cc1cn([C@H]2C[C@H](N=[N+]=[N-])[C@@H](CO)O2)c(=O)[nH]c1=O [ZIDOVUDINE]
- IC50 (MCF7): 13.7 µM
- IC50 (143B [6]): 148 µM
- IC50 [2]: 9.17 µM
- IC50 (143B [3]): 12.2 µM
- IC50 [4]: 6.81 µM
- Ratio IC50 (143B [7]): 12.1
- IC50 (SW-620): 39.1 µM

- half-life [1]: 1.44 h
- half-life [5]: 0.55 h
SMILES: COc1ccc(S(=O)(=O)CCOP(=O)(OCCS(=O)(=O)c2ccc(OC)cc2)OC[C@H]2O[C@@H](n3cc(C)c(=O)[nH]c3=O)C[C@@H]2N=[N+]=[N-])cc1
- IC50 (MCF7): 6.38 µM
- IC50 (143B [6]): 5.16 µM
- IC50 [2]: 4.68 µM
- IC50 (143B [3]): 5.45 µM
- IC50 [4]: 1.71 µM
- Ratio IC50 (143B [7]): 0.9
- IC50 (SW-620): 7.62 µM

SMILES: Cc1ccc(OP(=O)(OCCSc2ccccc2)OC[C@H]2O[C@@H](n3cc(C)c(=O)[nH]c3=O)C[C@@H]2N=[N+]=[N-])cc1 (some centres undefined)
- half-life [1]: 12 h
- half-life [5]: 20 h

- half-life [1]: 279 h
- half-life [5]: 70.1 h
SMILES: Cc1cn([C@H]2C[C@H](N=[N+]=[N-])[C@@H](COP(=O)(OC(C)C(C)S(=O)(=O)c3ccccc3)OC(C)C(C)S(=O)(=O)c3ccccc3)O2)c(=O)[nH]c1=O (some centres undefined)
- IC50 (MCF7): 26.8 µM
- IC50 [2]: 24.2 µM
- IC50 (143B [3]): 26.4 µM
- IC50 [4]: 22.2 µM
- IC50 (SW-620): 66.7 µM

- half-life [1]: 5.42 h
- half-life [5]: 1.77 h
SMILES: CCC(CS(=O)(=O)c1ccccc1)OP(=O)(OC[C@H]1O[C@@H](n2cc(C)c(=O)[nH]c2=O)C[C@@H]1N=[N+]=[N-])OC(CC)CS(=O)(=O)c1ccccc1 (some centres undefined)
- IC50 (MCF7): 12.2 µM
- IC50 (143B [6]): 13.3 µM
- IC50 [2]: 8.28 µM
- IC50 (143B [3]): 11.5 µM
- IC50 [4]: 5.13 µM
- Ratio IC50 (143B [7]): 1.2
- IC50 (SW-620): 27.8 µM

- half-life [1]: 0.71 h
- half-life [5]: 0.23 h
SMILES: Cc1cn([C@H]2C[C@H](N=[N+]=[N-])[C@@H](COP(=O)(OCCS(=O)(=O)c3ccccc3)OCCS(=O)(=O)c3ccccc3)O2)c(=O)[nH]c1=O
- IC50 (MCF7): 16.3 µM
- IC50 [2]: 11 µM
- IC50 (143B [3]): 16.3 µM
- IC50 [4]: 7.59 µM
- IC50 (SW-620): 43 µM

- half-life [1]: 13.6 h
- half-life [5]: 4.21 h
SMILES: Cc1cn([C@H]2C[C@H](N=[N+]=[N-])[C@@H](COP(=O)(OCC(C)S(=O)(=O)c3ccccc3)OCC(C)S(=O)(=O)c3ccccc3)O2)c(=O)[nH]c1=O (some centres undefined)
- IC50 (MCF7): 27.6 µM
- IC50 [2]: 25.2 µM
- IC50 (143B [3]): 27.4 µM
- IC50 [4]: 23.7 µM
- IC50 (SW-620): 68.2 µM

- half-life [1]: 0.07 h
- half-life [5]: 0.02 h
SMILES: Cc1cn([C@H]2C[C@H](N=[N+]=[N-])[C@@H](COP(=O)(OCCS(=O)(=O)c3ccc([N+](=O)[O-])cc3)OCCS(=O)(=O)c3ccc([N+](=O)[O-])cc3)O2)c(=O)[nH]c1=O
- IC50 (MCF7): 22.9 µM
- IC50 [2]: 20.4 µM
- IC50 (143B [3]): 23.1 µM
- IC50 [4]: 15.2 µM
- IC50 (SW-620): 57 µM

SMILES: Cc1cn([C@H]2C[C@H](N=[N+]=[N-])[C@@H](COP(=O)(OCCS(=O)(=O)c3ccccc3)Oc3ccccc3)O2)c(=O)[nH]c1=O (some centres undefined)
- IC50 (MCF7): 25.3 µM
- half-life [1]: 1.22 h
- IC50 [2]: 21.7 µM
- IC50 (143B [3]): 25.4 µM
- IC50 [4]: 18.2 µM
- half-life [5]: 0.45 h
- IC50 (SW-620): 62.1 µM
